Consider 1 molecule from ChEMBL document CHEMBL4038311, “An Ursolic Acid Derived Small Molecule Triggers Cancer Cell Death through Hyperstimulation of Macropinocytosis” (J Med Chem, 2017).

For data set [1], the system named is HeLa. Description: Anticancer activity against human HeLa cells assessed as vacuole formation at 20 uM after 24 hrs by phase contrast microscopic analysis. The class given is functional, cell-based.
In data set [2] the test system is HeLa. Description: Induction of methuosis in human HeLa cells assessed as increase in number of cells with macropinosomes at 20 uM preincubated cells with macropinocytosis inhibitor EIPA for 30 mins followed by compound addition measured up to 72 hrs. The class given is functional, cell-based. The procedure, abridged: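 HeLa pretreated 30 min with or without 50 µM EIPA, then given 20 µM or DMSO for 4, 8, 12, 18, 24, 36, 48, 60 and 72 h. Cells bearing macropinosomes scored manually from field images and expressed as percentage of cells.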

For data set [3], the system named is HeLa. Description: Anticancer activity against human HeLa cells assessed as cell viability at 20 uM after 24 to 72 hrs by CCK8 assay relative to control. Particulars: read-out: Activity. It is filed as functional. An outline of the steps: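 HeLa cells seeded at 5000/well and pre-incubated overnight, then exposed to 20 µM. CCK-8 absorbance at 450 nm read at 24, 48 and 72 h, relative to DMSO-treated control. Six wells per condition, experiments repeated at least three times.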
For orientation: Tetrazolium assays rely on reduction of a dye to a coloured formazan, in cell work by metabolically active cells.

Data set [4] relates to HeLa. Description: Induction of autophagy in human HeLa cells assessed as conversion of LC3-1 to LC3-2 at 15 to 25 uM after 24 hrs by Western blot analysis. The class given is functional, cell-based. An outline of the steps: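 HeLa given indicated concentrations or 0.1% DMSO for 24 h. RIPA lysates, BCA-normalized, SDS-PAGE and PVDF transfer. Probed with anti-LC3 (overnight, 4 °C) after 5% milk block, infrared detection, GAPDH for normalization.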
(In general: Immunoblotting shows a protein as a band on a membrane.)

Data set [5] has as its system HeLa. Kind of data set: Anticancer activity against human HeLa cells assessed as reduction in colony formation after 48 hrs by Giemsa staining-based assay. The class given is functional, cell-based. The procedure, abridged:
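HeLa cells exposed 48 h to 15, 20 or 25 µM, then reseeded at 500 cells/well in six-well plates. After 15 days, colonies fixed in methanol, stained with Giemsa, photographed and counted.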

The test system of data set [6] is HeLa. Description: Induction of methuosis in human HeLa cells assessed as decrease in cell viability preincubated cells with dynamin inhibitor dynasore for 1 hr followed by compound addition measured after 48 hrs by CCK8 assay. The class given is functional, cell-based.
The test system of data set [7] is HeLa. Description: Induction of macropinocytosis-like cytosolic vacuolization in human HeLa cells at 20 uM measured within 4 hrs by time lapse phase contrast microscopic analysis. It is filed as functional, cell-based. An outline of the steps: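 HeLa plated at 50,000 per glass-bottom dish, pre-incubated overnight, then given 20 µM in a live-cell chamber (37 °C, 5% CO2). Phase-contrast frames captured every 90 sec.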

In data set [8] the test system is HepG2. Kind of data set: Anticancer activity against human HepG2 cells assessed as vacuole formation at 20 uM after 24 hrs by phase contrast microscopic analysis. It is filed as functional, cell-based.
In data set [9] the test system is HT-1080. Kind of data set: Anticancer activity against human HT1080 cells assessed as cell viability at 20 uM after 48 hrs by CCK8 assay relative to control. Particulars: HT-1080, 48 h, read-out: Activity. The class given is functional. An outline of the steps: (§1)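 Cells (5000/well, pre-incubated overnight) exposed to 20 µM for 48 h. CCK-8 absorbance read at 450 nm. Viability given as percent of vehicle (DMSO) control, mean ± SD. Six parallel wells per condition, at least three independent repeats.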

Data set [10] relates to HeLa. Description: Induction of apoptosis in human HeLa cells assessed as increase in cleaved caspase-3 levels at 30 to 100 uM after 48 hrs by Western blot analysis. It is filed as functional, cell-based. The procedure, abridged: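 HeLa given indicated concentrations. RIPA lysates, BCA-quantified, SDS-PAGE and PVDF transfer. Anti-caspase-3 or anti-PARP1 applied overnight at 4 °C after 1 h 5% milk block, secondary 2 h at RT. Infrared imaging, GAPDH as loading control.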

Data set [11] has as its system HeLa. Description: Induction of macropinocytosis in human HeLa cells assessed as colocalization of lucifer yellow and late endosomal marker Rab7 at 20 uM after 6 to 24 hrs by confocal microscopic analysis. The class given is functional, cell-based. Particulars: TDE = time-dependent effect. An outline of the steps: (§2)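 HeLa on poly-L-lysine coverslips given 0.1% DMSO or 20 µM for indicated times, then loaded with Lucifer yellow CH. Fixed in 4% PFA 30 min, permeabilized with 0.1% Triton X-100, blocked with 5% BSA. Anti-EEA1, -LAMP1 or -Rab7 applied overnight at 4 °C, Alexa488 secondary 1 h, DAPI counterstain. Confocal imaging.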

Data set [12] deals with SK-N-MC. Kind of data set: Anticancer activity against human SK-N-MC cells assessed as cell viability at 20 uM after 48 hrs by CCK8 assay relative to control. It is filed as functional. Particulars: read-out: Activity. The procedure, abridged:
as §1

A short description of data set [13]: Cytotoxicity against mouse C2C12 cells assessed as cell viability at 20 uM after 24 to 48 hrs by CCK8 assay relative to control. The class given is cell-based. The note with it: read-out: Activity. The procedure, abridged: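 C2C12 or HDF cells, seeded at 5000/well, given 20 µM or 0.1% DMSO for 24 h or 48 h. CCK-8 absorbance read at 450 nm, relative to DMSO control. Six parallel wells, at least three independent repeats.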

For data set [14], the system named is HeLa. Kind of data set: Induction of methuosis in human HeLa cells assessed as decrease in cell viability preincubated cells with vacuolar-type H+-ATPase inhibitor Baf-A1 for 1 hr followed by compound addition measured after 48 hrs by CCK8 assay. The class given is functional, cell-based. The procedure, abridged:
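HeLa incubated 1 h with 100 nM Baf-A1 before compound addition. Viability measured by CCK-8 at 450 nm against DMSO control.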

In data set [15] the test system is HeLa. Kind of data set: Induction of macropinocytosis in human HeLa cells assessed as colocalization of lucifer yellow and early endosomal marker EEA1 at 20 uM after 6 to 24 hrs by confocal microscopic analysis. The class given is functional, cell-based. An outline of the steps:
as §2

The test system of data set [16] is HeLa. Description: Induction of macropinocytosis-like cytosolic vacuolization in human HeLa cells at 20 uM after 24 hrs by transmission electron microscopic analysis. It is filed as functional, cell-based. An outline of the steps: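 HeLa exposed to 20 µM for 24 h, then fixed, dehydrated and resin-embedded. Ultrathin sections on copper grids stained with uranyl acetate and lead citrate, then examined by TEM.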

Data set [17] concerns HeLa. Kind of data set: Anticancer activity against human HeLa cells assessed as cell viability at 20 uM after 48 hrs by CCK8 assay relative to control. It is filed as functional. Particulars: read-out: Activity. The procedure, abridged:
as §1

Data set [18] concerns HeLa. Kind of data set: Anticancer activity against human HeLa cells assessed as decrease in cell viability at 20 uM preincubated cells with Z-VAD-FMK for 1 hr followed by compound addition measured after 48 hrs by CCK8 assay. It is filed as functional, cell-based. An outline of the steps: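 HeLa cells pretreated 1 h with 50 µM z-VAD-FMK, then given the compound. Viability read after 48 h by CCK-8 (450 nm), with DMSO-treated wells as control.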

The test system of data set [19] is HeLa. Kind of data set: Induction of macropinocytosis in human HeLa cells assessed as formation of mitochondrial degradative compartments at 20 uM after 24 hrs by Mitotracker red staining-based confocal microscopic analysis. The class given is functional, cell-based. The procedure, abridged: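 HeLa given 20 µM for 24 h, then labelled live with 50 nM LysoTracker Red (30 min) or 200 nM MitoTracker Red CMXRos (1 h) in medium, after Lucifer yellow loading. Imaged live by confocal microscopy.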

Data set [20] has as its system HeLa. Description: Induction of methuosis in human HeLa cells assessed as decrease in cell viability at 20 uM preincubated with macropinocytosis inhibitor EIPA for 30 mins followed by compound addition measured after 24 to 72 hrs by CCK8 assay. The class given is functional, cell-based. An outline of the steps: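 HeLa pretreated 30 min with or without 50 µM EIPA, then given 20 µM or DMSO. CCK-8 viability read at the indicated times.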

Active and inactive are the calls of the source. The calls are words filed in the database; no cut-off is given here.

In the case of `C[C@H]1[C@H](C)CC[C@]2(C(=O)O)CC[C@]3(C)C(=CC[C@@H]4[C@@]5(C)Cc6cnn(-c7ccc(C#N)cc7)c6C(C)(C)[C@@H]5CC[C@]43C)[C@H]12`, the outcome in data set [1], in data set [4], in [7], in data set [8], in data set [10] and in data set [15] was Active. The result in data set [16], in data set [18] and in data set [19] was Active. Further, the outcome in data set [2], in data set [6], in data set [14] and in data set [20] was inactive. Further, the viability at 20 µM stood at 74.2% in data set [3]; 26.8% in [9]; 28.6% in [12]; 13% in data set [13]; 18.6% in data set [17]. Further, the Activity entry is “Dose-dependent effect” in data set [5] and “Tde” in data set [11].
